Experimental data as given in ChEMBL document CHEMBL3526104 (Drug Metab Dispos, 2011).

Tests used:
Homo sapiens [1] = assay: AUC (0 to infinity) in healthy human assessed as fold change in presence of casopitant 120 mg, po once daily administered for 14 days; format: ADME, organism-based, Plasma; conditions: in vivo, 336 h
Homo sapiens [2] = assay: AUC (0 to infinity) in healthy human assessed as fold change in presence of casopitant 120 mg, po once daily administered for 3 days; format: ADME, organism-based, Plasma; conditions: in vivo, 72 h
Homo sapiens [3] = assay: AUC (0 to infinity) in healthy human assessed as fold change in presence of casopitant 30 mg, po once daily administered for 3 days; format: ADME, organism-based, Plasma; conditions: in vivo, 72 h
Homo sapiens [4] = assay: AUC (0 to infinity) in healthy human assessed as fold change in presence of casopitant 30 mg, po once daily administered for 14 days; format: ADME, organism-based, Plasma; conditions: in vivo, 336 h
[5] = Tmax in healthy human at 150 mg, po administered as single dose; format: ADME, organism-based; design: dosed compound name Casopitant; conditions: in vivo
Cytochrome P450 3A4 [6] = target: T1, Cytochrome P450 3A4 (Homo sapiens, UniProt P08684); assay: Drug metabolism assessed as human recombinant CYP3A4-mediated GSK525060 formation at 10 uM after 30 mins by HPLC-MS/MS method; format: ADME; conditions: recombinant enzyme, 0.5 h
T1 sequence (P08684 whole entry): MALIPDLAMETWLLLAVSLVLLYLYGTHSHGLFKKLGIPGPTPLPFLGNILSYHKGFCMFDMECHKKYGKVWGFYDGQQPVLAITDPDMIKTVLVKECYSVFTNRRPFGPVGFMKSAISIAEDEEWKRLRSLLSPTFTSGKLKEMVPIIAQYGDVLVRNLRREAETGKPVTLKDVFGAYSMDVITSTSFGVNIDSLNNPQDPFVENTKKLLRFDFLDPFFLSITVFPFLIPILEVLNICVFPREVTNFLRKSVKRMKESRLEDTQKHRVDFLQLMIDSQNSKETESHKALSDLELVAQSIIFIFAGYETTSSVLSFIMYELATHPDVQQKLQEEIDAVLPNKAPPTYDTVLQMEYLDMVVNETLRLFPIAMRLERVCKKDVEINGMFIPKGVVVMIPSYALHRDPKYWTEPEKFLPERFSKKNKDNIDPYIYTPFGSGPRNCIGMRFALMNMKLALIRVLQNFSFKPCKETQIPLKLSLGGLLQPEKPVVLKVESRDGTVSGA
Method in brief: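 Recombinant human CYP3A4 in 50 mM phosphate buffer, pH 7.4, with an NADPH-generating system. […] GSK525060 formation quantified by HPLC-MS/MS.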

[7] = Dissociation constant, pKa of the compound; format: physicochemical
[8] = Tmax in healthy human at 100 mg, po administered as single dose; format: ADME, organism-based; design: dosed compound name Casopitant; conditions: in vivo
Cytochrome P450 3A4 [9] = target: T1, Cytochrome P450 3A4; assay: Fraction of drug metabolized assessed as human CYP3A4-mediated drug metabolism; format: ADME; conditions: recombinant enzyme
Homo sapiens [10] = assay: Cmax in healthy human assessed as fold change at 100 mg, po in presence of 400 mg ketoconazole; format: ADME, organism-based; design: dosed compound name Casopitant; conditions: in vivo
Method in brief: (§1)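 Open-label study, healthy subjects (n=12 enrolled; 13 per treatment in table): single oral 100 mg dose given alone on Day 1, then with oral ketoconazole 400 mg once daily for 7 days, co-dosed on Day 4 of ketoconazole. Plasma parent drug measured by validated HPLC-MS/MS at selected time points; ratios from geometric means of AUC(0-t) and Cmax, 90% CI.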

[11] = Cmax in healthy human at 100 mg, po administered as single dose on day 4 and cotreated with ketoconazole at 400 mg, po qd on day 1 to 7; format: ADME, organism-based; conditions: in vivo
[12] = Unbound fraction in human gut; format: ADME, tissue-based; design: dosed compound name Casopitant
[13] = Tmax in healthy human at 100 mg, po administered as single dose on day 4 and cotreated with ketoconazole at 400 mg, po qd on day 1 to 7; format: ADME, organism-based; design: dosed compound name Casopitant; conditions: in vivo
[14] = Cmax in healthy human at 150 mg, po administered as single dose; format: ADME, organism-based; conditions: in vivo
[15] = Cmax in healthy human at 150 mg, po administered as single dose on day 8 and cotreated with rifampin at 600 mg, po qd on day 1 to 9; format: ADME, organism-based; conditions: in vivo
[16] = Lipophilicity, log P of the compound; format: physicochemical; conditions: octanol/water
[17] = Half life in healthy human at 150 mg, po administered as single dose on day 8 and cotreated with rifampin at 600 mg, po qd on day 1 to 9; format: ADME, organism-based; design: dosed compound name Casopitant; conditions: in vivo
[18] = AUC (0 to t) in healthy human at 100 mg, po administered as single dose on day 4 and cotreated with ketoconazole at 400 mg, po qd on day 1 to 7; format: ADME, organism-based; design: dosed compound name Casopitant; conditions: plasma
[19] = AUC (0 to t) in healthy human at 100 mg, po administered as single dose; format: ADME, organism-based; design: dosed compound name Casopitant; conditions: plasma
Homo sapiens [20] = assay: AUC in healthy human assessed as fold change at 100 mg, po in presence of 400 mg ketoconazole; format: ADME, organism-based, Plasma; design: dosed compound name Casopitant; conditions: in vivo; method in brief: as §1
[21] = Volume of distribution at steady state in human; format: ADME, organism-based; design: dosed compound name Casopitant; conditions: in vivo, read-out: Vdss
[22] = AUC (0 to t) in healthy human at 150 mg, po administered as single dose; format: ADME, organism-based; design: dosed compound name Casopitant; conditions: plasma
[23] = Unbound fraction in human plasma; format: ADME, cell-free
Cytochrome P450 3A4 [24] = target: T1, Cytochrome P450 3A4; assay: Drug metabolism in human liver microsomes assessed as CYP3A4-mediated GSK525060 formation at 5 to 20 uM up to 30 mins by HPLC-MS/MS method; format: ADME; conditions: 0.5 h
Method in brief: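 Pooled human liver microsomes in 50 mM phosphate buffer, pH 7.4, with an NADPH-generating system. […] GSK525060 measured by HPLC-MS/MS.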

[25] = AUC (0 to t) in healthy human at 150 mg, po administered as single dose on day 8 and cotreated with rifampin at 600 mg, po qd on day 1 to 9; format: ADME, organism-based; design: dosed compound name Casopitant; conditions: plasma
CYP3A4 = CYP3A4 (Homo sapiens, UniProt P08684); assay: Metabolism dependent inactivation of CYP3A4 in human liver microsomes pretreated with compound in presence of midazolam substrate and NADPH by HPLC-MS/MS method relative to untreated control; conditions: probe midazolam
Sequence of CYP3A4 (P08684 whole entry): as above

Homo sapiens [26] = assay: Cmax in healthy human assessed as fold change at 150 mg, po in presence of 600 mg rifampin; format: ADME, organism-based; design: dosed compound name Casopitant; conditions: in vivo
Method in brief: (§2)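 Open-label study, 12 healthy subjects: single oral 150 mg dose alone on Day 1, then with oral rifampin 600 mg once daily (study Days 9-17), co-dosed on Day 16. Plasma parent drug measured by validated HPLC-MS/MS at selected time points; fold change from geometric means of AUC(0-t) and Cmax, 90% CI.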

[27] = Half life in healthy human at 150 mg, po administered as single dose; format: ADME, organism-based; design: dosed compound name Casopitant; conditions: in vivo
Homo sapiens [28] = assay: AUC in healthy human assessed as fold change at 150 mg, po in presence of 600 mg rifampin; format: ADME, organism-based, Plasma; design: dosed compound name Casopitant; conditions: in vivo; method in brief: as §2
[29] = Cmax in healthy human at 100 mg, po administered as single dose; format: ADME, organism-based; conditions: in vivo
[30] = Tmax in healthy human at 150 mg, po administered as single dose on day 8 and cotreated with rifampin at 600 mg, po qd on day 1 to 9; format: ADME, organism-based; design: dosed compound name Casopitant; conditions: in vivo
Liver microsome = assay: Intrinsic clearance in human liver microsomes assessed per mg protein; format: ADME
Method in brief: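 CLint derived from Km and Vmax of GSK525060 formation in human liver microsomes. […] Metabolite measured by HPLC-MS/MS; Michaelis-Menten fit by non-linear regression.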

For `COC(=O)C1=C(C)NC(C)=C(C(=O)OC)C1c1ccccc1[N+](=O)[O-]` [NIFEDIPINE], the “fold change (FC)” value (Homo sapiens [1]) was 1.42, the “fold change (FC)” value (Homo sapiens [2]) was 1.77 and the “fold change (FC)” value (Homo sapiens [3]) was 1.56. For the same molecule, the “fold change (FC)” value (Homo sapiens [4]) was 1.61.
For `CC(=O)N1CCN([C@H]2CCN(C(=O)N(C)[C@H](C)c3cc(C(F)(F)F)cc(C(F)(F)F)c3)[C@@H](c3ccc(F)cc3C)C2)CC1` [CASOPITANT], the Tmax [5] was 1.25 h, the Drug metabolism (Cytochrome P450 3A4 [6]) was “metabolite_detected” and the pKa [7] was 6.3. The Tmax [8] was 1 h, the Fm (Cytochrome P450 3A4 [9]) was 1 and the “fold change (FC)” value (Homo sapiens [10]) was 2.71. For the same molecule, the Cmax [11] was 1250 ng/mL, the fraction unbound [12] was 1 and the Tmax [13] was 2 h. It also gave a Cmax [14] of 847 ng/mL, a Cmax [15] of 93.2 ng/mL and a logP [16] of 5.6. For the same molecule, the half-life [17] was 6.45 h, the AUC(0-t) [18] was 31200 ng·h/mL and the AUC(0-t) [19] was 2590 ng·h/mL. For the same molecule, the “fold change (FC)” value (Homo sapiens [20]) was 12.1, the Vd [21] was 2.58 L/kg and the AUC(0-t) [22] was 6570 ng·h/mL. For the same molecule, the fraction unbound [23] was 0.005, the Drug metabolism (Cytochrome P450 3A4 [24]) was “metabolite_detected” and the AUC(0-t) [25] was 273 ng·h/mL. The KI (CYP3A4) was 3.1 µM, the “fold change (FC)” value (Homo sapiens [26]) was 0.11 and the half-life [27] was 19.2 h. The “fold change (FC)” value (Homo sapiens [28]) was 0.04, the Cmax [29] was 457 ng/mL and the Tmax [30] was 1 h. It also gave a CLint (Liver microsome) of 25 µL/min/mg.
For `Cc1ncc2n1-c1ccc(Cl)cc1C(c1ccccc1F)=NC2` [MIDAZOLAM], the “fold change (FC)” value (Homo sapiens [1]) was 3.49, the “fold change (FC)” value (Homo sapiens [2]) was 2.67 and the “fold change (FC)” value (Homo sapiens [3]) was 2.02. The “fold change (FC)” value (Homo sapiens [4]) was 1.76.
